# From ChEMBL document CHEMBL4152256, “Structure-activity relationship of new antimalarial 1-aryl-3-susbtituted propanol derivatives: Synthesis, preliminary toxicity profiling, parasite life cycle stage studies, target exploration, and targeted delivery” (Eur J Med Chem, 2018)
# Assays:
# Plasmodium falciparum [1] = assay: Antiplasmodial activity against multidrug-resistant Plasmodium falciparum FCR-3 by [3H]-hypoxanthine incorporation assay; format: functional, organism-based, FCR-3/Gambia; conditions: Plasmodium falciparum, FCR-3/Gambia
# Summary of the method: (§1)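 Blood-stage P. falciparum 3D7 and FCR-3 were tested by a modified [3H]-hypoxanthine incorporation assay. Chloroquine was the reference in all runs.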
# [2] = Selectivity index, ratio of CC50 for human HepG2A16 cells by MTT assay to IC50 for multidrug-resistant Plasmodium falciparum FCR-3; format: toxicity; conditions: HepG2A16 cells, read-out: Ratio CC50/IC50
# Summary of the method: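 HepG2-A16 human hepatoma cells were tested by MTT viability assay to give CC50. Blood-stage activity was measured against the multidrug-resistant P. falciparum FCR-3 strain by [3H]-hypoxanthine incorporation to give IC50. SI = CC50 HepG2 / FCR-3 IC50.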
# [3] = Solubility of the compound in DSPC:cholesterol:DSPE-PEG2000-Mal:DOPE-Rho lipid mixture at 250 uM; format: physicochemical
# Summary of the method: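 Compound added at 250 µM drug to the initial liposome lipid mixture (10 mM total lipid); precipitation and UV-visible absorbance above 300 nm assessed after encapsulation, removal of unencapsulated material and extraction with 1% w/v SDS in RPMI-A.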
# Plasmodium falciparum [4] = assay: Antiplasmodial activity against chloroquine-sensitive Plasmodium falciparum 3D7 by [3H]-hypoxanthine incorporation assay; format: functional, organism-based; conditions: Plasmodium falciparum, 3D7; summary of the method: as §1
# [5] = Cytotoxicity against human HepG2A16 cells by MTT assay; format: cell-based; conditions: HepG2A16 cells
# Summary of the method: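 MTT viability assay on HepG2-A16 cells, giving CC50 values.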
# [6] = Genotoxicity in Salmonella typhimurium TA1535 harboring pSK1002 assessed as survival at 0.008 mg/ml in absence of Sprague-Dawley rat liver S9 fraction after by SOS/umu assay relative to control; format: toxicity, organism-based; conditions: salmonella enterica subsp. enterica serovar typhimurium, read-out: Survival
# [7] = Genotoxicity in Salmonella typhimurium TA1535 harboring pSK1002 assessed as umu gene induction at 0.016 mg/ml in absence of Sprague-Dawley rat liver S9 fraction after by SOS/umu assay relative to control; format: toxicity, organism-based; conditions: salmonella enterica subsp. enterica serovar typhimurium, read-out: FC
# [8] = Genotoxicity in Salmonella typhimurium TA1535 harboring pSK1002 assessed as survival at 0.016 mg/ml in presence of Sprague-Dawley rat liver S9 fraction after by SOS/umu assay relative to control; format: toxicity, organism-based; conditions: salmonella enterica subsp. enterica serovar typhimurium, read-out: Survival
# [9] = Genotoxicity in Salmonella typhimurium TA1535 harboring pSK1002 assessed as survival at 0.002 mg/ml in absence of Sprague-Dawley rat liver S9 fraction after by SOS/umu assay relative to control; format: toxicity, organism-based; conditions: salmonella enterica subsp. enterica serovar typhimurium, read-out: Survival
# [10] = Genotoxicity in Salmonella typhimurium TA1535 harboring pSK1002 assessed as survival at 0.063 mg/ml in absence of Sprague-Dawley rat liver S9 fraction after by SOS/umu assay relative to control; format: toxicity, organism-based; conditions: salmonella enterica subsp. enterica serovar typhimurium, read-out: Survival
# [11] = Genotoxicity in Salmonella typhimurium TA1535 harboring pSK1002 assessed as survival at 0.002 mg/ml in presence of Sprague-Dawley rat liver S9 fraction after by SOS/umu assay relative to control; format: toxicity, organism-based; conditions: salmonella enterica subsp. enterica serovar typhimurium, read-out: Survival
# [12] = Genotoxicity in Salmonella typhimurium TA1535 harboring pSK1002 assessed as survival at 0.031 mg/ml in absence of Sprague-Dawley rat liver S9 fraction after by SOS/umu assay relative to control; format: toxicity, organism-based; conditions: salmonella enterica subsp. enterica serovar typhimurium, read-out: Survival
# [13] = Genotoxicity in Salmonella typhimurium TA1535 harboring pSK1002 assessed as survival at 0.125 mg/ml in absence of Sprague-Dawley rat liver S9 fraction after by SOS/umu assay relative to control; format: toxicity, organism-based; conditions: salmonella enterica subsp. enterica serovar typhimurium, read-out: Survival
# [14] = Genotoxicity in Salmonella typhimurium TA1535 harboring pSK1002 assessed as umu gene induction at 0.125 mg/ml in absence of Sprague-Dawley rat liver S9 fraction after by SOS/umu assay relative to control; format: toxicity, organism-based; conditions: salmonella enterica subsp. enterica serovar typhimurium, read-out: FC
# [15] = Genotoxicity in Salmonella typhimurium TA1535 harboring pSK1002 assessed as umu gene induction at 0.001 mg/ml in absence of Sprague-Dawley rat liver S9 fraction after by SOS/umu assay relative to control; format: toxicity, organism-based; conditions: salmonella enterica subsp. enterica serovar typhimurium, read-out: FC
# [16] = Genotoxicity in Salmonella typhimurium TA1535 harboring pSK1002 assessed as umu gene induction at 0.002 mg/ml in absence of Sprague-Dawley rat liver S9 fraction after by SOS/umu assay relative to control; format: toxicity, organism-based; conditions: salmonella enterica subsp. enterica serovar typhimurium, read-out: FC
# [17] = Genotoxicity in Salmonella typhimurium TA1535 harboring pSK1002 assessed as survival at 0.001 mg/ml in presence of Sprague-Dawley rat liver S9 fraction after by SOS/umu assay relative to control; format: toxicity, organism-based; conditions: salmonella enterica subsp. enterica serovar typhimurium, read-out: Survival
# [18] = Genotoxicity in Salmonella typhimurium TA1535 harboring pSK1002 assessed as survival at 0.004 mg/ml in absence of Sprague-Dawley rat liver S9 fraction after by SOS/umu assay relative to control; format: toxicity, organism-based; conditions: salmonella enterica subsp. enterica serovar typhimurium, read-out: Survival
# [19] = Genotoxicity in Salmonella typhimurium TA1535 harboring pSK1002 assessed as umu gene induction at 0.008 mg/ml in presence of Sprague-Dawley rat liver S9 fraction after by SOS/umu assay relative to control; format: toxicity, organism-based; conditions: salmonella enterica subsp. enterica serovar typhimurium, read-out: FC
# [20] = Genotoxicity in Salmonella typhimurium TA1535 harboring pSK1002 assessed as umu gene induction at 0.002 mg/ml in presence of Sprague-Dawley rat liver S9 fraction after by SOS/umu assay relative to control; format: toxicity, organism-based; conditions: salmonella enterica subsp. enterica serovar typhimurium, read-out: FC
# [21] = Genotoxicity in Salmonella typhimurium TA1535 harboring pSK1002 assessed as survival at 0.125 mg/ml in presence of Sprague-Dawley rat liver S9 fraction after by SOS/umu assay relative to control; format: toxicity, organism-based; conditions: salmonella enterica subsp. enterica serovar typhimurium, read-out: Survival
# [22] = Genotoxicity in Salmonella typhimurium TA1535 harboring pSK1002 assessed as survival at 0.008 mg/ml in presence of Sprague-Dawley rat liver S9 fraction after by SOS/umu assay relative to control; format: toxicity, organism-based; conditions: salmonella enterica subsp. enterica serovar typhimurium, read-out: Survival
# [23] = Genotoxicity in Salmonella typhimurium TA1535 harboring pSK1002 assessed as umu gene induction at 0.004 mg/ml in absence of Sprague-Dawley rat liver S9 fraction after by SOS/umu assay relative to control; format: toxicity, organism-based; conditions: salmonella enterica subsp. enterica serovar typhimurium, read-out: FC
# [24] = Genotoxicity in Salmonella typhimurium TA1535 harboring pSK1002 assessed as survival at 0.001 mg/ml in absence of Sprague-Dawley rat liver S9 fraction after by SOS/umu assay relative to control; format: toxicity, organism-based; conditions: salmonella enterica subsp. enterica serovar typhimurium, read-out: Survival
# [25] = Genotoxicity in Salmonella typhimurium TA1535 harboring pSK1002 assessed as umu gene induction at 0.063 mg/ml in absence of Sprague-Dawley rat liver S9 fraction after by SOS/umu assay relative to control; format: toxicity, organism-based; conditions: salmonella enterica subsp. enterica serovar typhimurium, read-out: FC
# [26] = Genotoxicity in Salmonella typhimurium TA1535 harboring pSK1002 assessed as survival at 0.063 mg/ml in presence of Sprague-Dawley rat liver S9 fraction after by SOS/umu assay relative to control; format: toxicity, organism-based; conditions: salmonella enterica subsp. enterica serovar typhimurium, read-out: Survival
# [27] = Genotoxicity in Salmonella typhimurium TA1535 harboring pSK1002 assessed as survival at 0.016 mg/ml in absence of Sprague-Dawley rat liver S9 fraction after by SOS/umu assay relative to control; format: toxicity, organism-based; conditions: salmonella enterica subsp. enterica serovar typhimurium, read-out: Survival
# [28] = Genotoxicity in Salmonella typhimurium TA1535 harboring pSK1002 assessed as umu gene induction at 0.063 mg/ml in presence of Sprague-Dawley rat liver S9 fraction after by SOS/umu assay relative to control; format: toxicity, organism-based; conditions: salmonella enterica subsp. enterica serovar typhimurium, read-out: FC
# [29] = Genotoxicity in Salmonella typhimurium TA1535 harboring pSK1002 assessed as umu gene induction at 0.031 mg/ml in absence of Sprague-Dawley rat liver S9 fraction after by SOS/umu assay relative to control; format: toxicity, organism-based; conditions: salmonella enterica subsp. enterica serovar typhimurium, read-out: FC
# [30] = Genotoxicity in Salmonella typhimurium TA1535 harboring pSK1002 assessed as umu gene induction at 0.125 mg/ml in presence of Sprague-Dawley rat liver S9 fraction after by SOS/umu assay relative to control; format: toxicity, organism-based; conditions: salmonella enterica subsp. enterica serovar typhimurium, read-out: FC
# [31] = Genotoxicity in Salmonella typhimurium TA1535 harboring pSK1002 assessed as umu gene induction at 0.031 mg/ml in presence of Sprague-Dawley rat liver S9 fraction after by SOS/umu assay relative to control; format: toxicity, organism-based; conditions: salmonella enterica subsp. enterica serovar typhimurium, read-out: FC
# [32] = Genotoxicity in Salmonella typhimurium TA1535 harboring pSK1002 assessed as survival at 0.031 mg/ml in presence of Sprague-Dawley rat liver S9 fraction after by SOS/umu assay relative to control; format: toxicity, organism-based; conditions: salmonella enterica subsp. enterica serovar typhimurium, read-out: Survival
# [33] = Genotoxicity in Salmonella typhimurium TA1535 harboring pSK1002 assessed as survival at 0.004 mg/ml in presence of Sprague-Dawley rat liver S9 fraction after by SOS/umu assay relative to control; format: toxicity, organism-based; conditions: salmonella enterica subsp. enterica serovar typhimurium, read-out: Survival
# [34] = Genotoxicity in Salmonella typhimurium TA1535 harboring pSK1002 assessed as umu gene induction at 0.001 mg/ml in presence of Sprague-Dawley rat liver S9 fraction after by SOS/umu assay relative to control; format: toxicity, organism-based; conditions: salmonella enterica subsp. enterica serovar typhimurium, read-out: FC
# [35] = Genotoxicity in Salmonella typhimurium TA1535 harboring pSK1002 assessed as umu gene induction at 0.008 mg/ml in absence of Sprague-Dawley rat liver S9 fraction after by SOS/umu assay relative to control; format: toxicity, organism-based; conditions: salmonella enterica subsp. enterica serovar typhimurium, read-out: FC
# [36] = Genotoxicity in Salmonella typhimurium TA1535 harboring pSK1002 assessed as umu gene induction at 0.004 mg/ml in presence of Sprague-Dawley rat liver S9 fraction after by SOS/umu assay relative to control; format: toxicity, organism-based; conditions: salmonella enterica subsp. enterica serovar typhimurium, read-out: FC
# [37] = Genotoxicity in Salmonella typhimurium TA1535 harboring pSK1002 assessed as umu gene induction at 0.016 mg/ml in presence of Sprague-Dawley rat liver S9 fraction after by SOS/umu assay relative to control; format: toxicity, organism-based; conditions: salmonella enterica subsp. enterica serovar typhimurium, read-out: FC
smiles,measurement,setting,value
COC(=O)c1ccc(C(O)CCN2CCN(C(c3ccccc3)c3ccccc3)CC2)cc1 (stereo unspecified),IC50,Plasmodium falciparum [1],1.46 µM
same,selectivity ratio,[2],58
same,solubility,[3],Insoluble
same,IC50,Plasmodium falciparum [4],1.69 µM
same,CC50,[5],84 µM
O=[N+]([O-])c1ccc(N2CCN(CCC(O)c3ccc(F)c4ccccc34)CC2)cc1 (stereo unspecified),viability at 0.008 mg/ml,[6],84.2%
same,fold induction at 0.016 mg/ml,[7],1.1
same,viability at 0.016 mg/ml,[8],117%
same,viability at 0.002 mg/ml,[9],87%
same,IC50,Plasmodium falciparum [1],1.71 µM
same,viability at 0.063 mg/ml,[10],124%
same,viability at 0.002 mg/ml,[11],107%
same,viability at 0.031 mg/ml,[12],105%
same,viability at 0.125 mg/ml,[13],145%
same,fold induction at 0.125 mg/ml,[14],0.6
same,fold induction at 0.001 mg/ml,[15],0.5
same,fold induction at 0.002 mg/ml,[16],0.8
same,viability at 0.001 mg/ml,[17],110%
same,viability at 0.004 mg/ml,[18],84.9%
same,fold induction at 0.008 mg/ml,[19],0.6
same,fold induction at 0.002 mg/ml,[20],0.9
same,viability at 0.125 mg/ml,[21],128%
same,viability at 0.008 mg/ml,[22],118%
same,selectivity ratio,[2],7
same,fold induction at 0.004 mg/ml,[23],1.2
same,viability at 0.001 mg/ml,[24],88%
same,fold induction at 0.063 mg/ml,[25],0.7
same,viability at 0.063 mg/ml,[26],118%
same,viability at 0.016 mg/ml,[27],83.8%
same,fold induction at 0.063 mg/ml,[28],0.5
same,fold induction at 0.031 mg/ml,[29],0.8
same,fold induction at 0.125 mg/ml,[30],0.5
same,fold induction at 0.031 mg/ml,[31],0.5
same,viability at 0.031 mg/ml,[32],122%
same,viability at 0.004 mg/ml,[33],109%
same,IC50,Plasmodium falciparum [4],4.74 µM
same,fold induction at 0.001 mg/ml,[34],0.8
same,fold induction at 0.008 mg/ml,[35],1.3
same,fold induction at 0.004 mg/ml,[36],0.9
same,fold induction at 0.016 mg/ml,[37],0.5
same,CC50,[5],12.5 µM
